Only some compounds are listed: those with a hit (about 1.5% of all), similar ones and a draw of the others.
DSG3 Ab inh = blocks pemphigus antibody binding to human desmoglein-3 | AID 588358 | DSG3-coupled beads, scFv-anti-DSG3-GFP binding, flow cytometry; hits give low values | 310,000 tested, 0.48% active | P32926 | binding (percent of control), % at 10 µM;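 active = binding more than 3 SD below its plate's average and above zero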;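 also: hits lower antibody fragment binding to DSG3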
HDAC3 inh = inhibitors of human histone deacetylase 3. 320,000 tested, 0.15% active. O15379. recombinant HDAC3, fluorogenic peptide/trypsin coupled, fluorescence. inhibition, % at 8.3 µM; in the data active = inhibition above about 26%, passing the limit was not always enough
Arr AP2 block = blocks beta-arrestin peptide binding to AP2 adaptin. inhibition, % at 10 µM. 340,000 tested, 0.31% active. AID 504490. FITC-arrestin peptide / GST-AP2 beads, flow cytometry; AP2 beta2 appendage carries R879A mutation;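 active = inhibition above a set limit, near 3 SD of compounds lacking own fluorescence, cut at about 54% in these data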;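 also: plate controls were DMSO wells for no effect and 5 µM unlabelled arrestin peptide for full effect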
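System: GST-AP2 R879A glutathione beads. Medium: PBS with 0.05% Tween 20 and 0.1% BSA. Also added: FITC-arrestin peptide, 50 nM. Incubation: 12 min plus 1 h, RT. Measured by: high-throughput flow cytometry of beads, ex 488, em 535 nm. Evaluation: percent drop in bead-associated FITC signal.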
LANA-H2A inh = blocks KSHV LANA binding to histone H2A/H2B. Q9QR71. cell-free LANA-H2A/H2B peptide, fluorescence polarization. inhibition, % (concentration not given with the values). 320,000 tested, 0.6% active. AID 2629; in the data active = inhibition mostly above about 10%, no sharp cut-off; inactive = mostly below about 6.7%
T cell HTS = T cell immune modulators affecting CD8 T cell-vesicle binding; 2C CD8+ T cell-vesicle binding, flow cytometry; hits give low values; response (vesicle binding), % at 7 µM; 330,000 tested, 0.068% active; AID 2052;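 active = response, share of CD8 T cells binding vesicles, and their 90th percentile fluorescence all below set limits, cut at about 80% in these data, passing the limit was not always enough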;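 also: values below 100% mean blocked vesicle binding to the CD8+ T cells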
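Assay system – 2C mouse CD8+ T cells · Also added – QL9-loaded Drosophila micro-vesicles · Timing – Cell–vesicle co-incubation 1.5 h at 37 °C, staining 20 min on ice · Signal – flow cytometry of vesicle-bound cells · Measure – percent CD8+ FL2 mean versus row control · Controls – Peptide-free naked vesicles (low) and QL9 vesicles with 0.7% DMSO vehicle (high)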
Arr AP2 CP1 = inhibitors of human beta-arrestin and AP2 interaction; shares compounds with Arr AP2 block; GST-AP2 beads, FITC arrestin peptide binding, flow cytometry; GST-fused beta2-adaptin appendage, R879A mutant; inhibition, % at 10 µM; 1,300 tested, 2% active; AID 504908;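 active = inhibition above a set limit, roughly 3 SD of non-fluorescent compound noise, cut at about 38% in these data; inactive = inhibition at or below that limit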;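 also: loss of bead fluorescence from 50 nM FITC arrestin peptide bound to appendage; 0% = negative control wells and 100% = excess unlabelled arrestin peptide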
Target sequence (P63010 whole entry, looked up, the tested form may be a part, one chain of several): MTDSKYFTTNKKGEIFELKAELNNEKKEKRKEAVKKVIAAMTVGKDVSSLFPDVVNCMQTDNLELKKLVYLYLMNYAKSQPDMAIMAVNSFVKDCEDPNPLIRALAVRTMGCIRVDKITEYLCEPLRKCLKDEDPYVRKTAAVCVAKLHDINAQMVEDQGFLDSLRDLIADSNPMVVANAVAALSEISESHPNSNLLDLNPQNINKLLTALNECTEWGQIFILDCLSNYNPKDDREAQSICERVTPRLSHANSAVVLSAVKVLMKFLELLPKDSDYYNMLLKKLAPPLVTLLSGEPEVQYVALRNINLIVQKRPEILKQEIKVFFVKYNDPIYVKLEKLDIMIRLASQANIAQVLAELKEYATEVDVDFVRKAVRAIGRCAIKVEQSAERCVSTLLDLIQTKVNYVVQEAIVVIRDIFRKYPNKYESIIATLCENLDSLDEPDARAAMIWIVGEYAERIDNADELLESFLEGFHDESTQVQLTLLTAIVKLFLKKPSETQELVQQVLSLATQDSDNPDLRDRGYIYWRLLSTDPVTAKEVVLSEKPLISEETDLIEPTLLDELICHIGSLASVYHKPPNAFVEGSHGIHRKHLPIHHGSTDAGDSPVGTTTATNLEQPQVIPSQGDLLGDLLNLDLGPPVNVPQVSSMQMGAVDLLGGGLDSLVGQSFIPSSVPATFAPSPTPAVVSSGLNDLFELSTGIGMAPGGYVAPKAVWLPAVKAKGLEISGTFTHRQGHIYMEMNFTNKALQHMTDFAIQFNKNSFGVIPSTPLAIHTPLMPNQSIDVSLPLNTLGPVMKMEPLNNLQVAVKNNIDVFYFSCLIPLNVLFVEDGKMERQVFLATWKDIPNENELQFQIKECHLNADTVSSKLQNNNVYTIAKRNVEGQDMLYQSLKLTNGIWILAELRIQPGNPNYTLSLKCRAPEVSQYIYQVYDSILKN
GST-FITC bead = GST-GSH bead binding interference, counter-screen; shares compounds with Arr AP2 block; GST-fluorescein binding to GSH beads, fluorescence; inhibition, % at 10 µM; 1,300 tested, 2% active;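 active = inhibition above 50%, about 3 SD of the inhibition seen with non-fluorescent compounds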;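 also: fluorescein maleimide labelled GST captured on 4 micron glutathione beads; higher means more loss of bead fluorescence from quenching or blocked binding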
Active calls of the source: *.

`CC(C)(O)CC[C@@H](O)[C@](C)(O)C1CC[C@@]2(O)C3=CC(=O)[C@]4(O)C[C@@H](O)[C@@H](O)C[C@]4(C)C3CC[C@]12C` (stereo partly drawn) gave DSG3 Ab inh 106.4, HDAC3 inh -5.8, Arr AP2 block 17.2, LANA-H2A inh 2.8 and T cell HTS 192.8.
`Cc1cc(NC(=O)c2ccc(C)s2)n(-c2nc3ccccc3[nH]2)n1` gave DSG3 Ab inh 105.6, HDAC3 inh -0.6, Arr AP2 block 0.6, LANA-H2A inh 4.1, T cell HTS 380.2, Arr AP2 CP1 -13.0 and GST-FITC bead 2.5.
For COc1ccc(S(=O)(=O)N2CCCC(C(=O)N3CCCC3)C2)cc1OC (stereo not drawn) the results were DSG3 Ab inh 95.7, HDAC3 inh -6.2, Arr AP2 block 69.1*, LANA-H2A inh -4.0, T cell HTS 592.8, Arr AP2 CP1 -8.6 and GST-FITC bead -9.8.
Screening COc1ccc(NC(=O)CSc2nnc(CN3CCOCC3)n2C)cc1Cl returned DSG3 Ab inh 116.6, HDAC3 inh -1.3, Arr AP2 block -7.5, LANA-H2A inh -14.7 and T cell HTS inactive.
Screening Cc1cc(NC(=O)/C=C/c2ccc(F)cc2)n(-c2nc3ccccc3[nH]2)n1 returned DSG3 Ab inh 105.6, HDAC3 inh -2.6, Arr AP2 block 0.5, LANA-H2A inh -3.6 and T cell HTS 484.7.
For CC(=O)Nc1c(Cl)cc(Cl)c2c1Cc1cc(Cl)ccc1-2 the results were DSG3 Ab inh 98.4 and Arr AP2 block -12.0.
CN(C)C(=O)c1cc(C(=O)c2ccc(C(F)(F)F)cc2F)c[nH]1 was read as DSG3 Ab inh 96.6, HDAC3 inh 4.1, Arr AP2 block 61.9*, LANA-H2A inh -6.0, T cell HTS 165.6, Arr AP2 CP1 -18.0 and GST-FITC bead 1.4.
For Cc1nc2nc(NC(=O)c3ccco3)nn2c(C)c1Cl the results were HDAC3 inh 6.2, Arr AP2 block 6.9, LANA-H2A inh 4.3 and T cell HTS 241.9.
For CC(=O)c1ccc(OCCCC(=O)NCCc2ccccc2)cc1 the results were DSG3 Ab inh 97.0, HDAC3 inh 3.7, Arr AP2 block -12.9, LANA-H2A inh 4.7 and T cell HTS 338.5.
CC(c1ccccc1)n1c(Cn2ncc3ccccc3c2=O)n[nH]c1=S (stereo not drawn) was read as DSG3 Ab inh 94.2, HDAC3 inh -3.5, Arr AP2 block 54.4*, LANA-H2A inh -0.6, T cell HTS 641.0, Arr AP2 CP1 -11.1 and GST-FITC bead -2.9.
Screening Cc1ccc(OCC(=O)NCCCNC(=O)COc2ccc(C)cc2)cc1 returned DSG3 Ab inh 102.6 and Arr AP2 block 19.1.
`COc1cc2c(cc1OC)CN(C(=S)Nc1ccc(OC(F)F)cc1)CC2` gave DSG3 Ab inh 112.0, HDAC3 inh 2.0, Arr AP2 block 55.6*, LANA-H2A inh -4.7, T cell HTS 215.7, Arr AP2 CP1 0.1 and GST-FITC bead -3.5.
Screening Cn1c(CNC(=O)CCNC(=O)c2cccc(F)c2)cc(=O)n(C)c1=O returned DSG3 Ab inh 98.0, HDAC3 inh 3.4, Arr AP2 block -11.6, LANA-H2A inh 5.7 and T cell HTS 469.9.
`CN(C)S(=O)(=O)c1ccc(Cl)c(NC(=O)COC(=O)C2CSC3(C)CCC(=O)N23)c1` (stereo not drawn) gave DSG3 Ab inh 96.2, HDAC3 inh -5.2, Arr AP2 block 25.3, LANA-H2A inh -4.0, T cell HTS 148.2, Arr AP2 CP1 1.2 and GST-FITC bead 11.7.
CCN1/C(=C/C(C)=C/c2sc3ccccc3[n+]2CC)Sc2ccccc21 was read as DSG3 Ab inh 23.0*, HDAC3 inh 0.0, Arr AP2 block 85.9*, LANA-H2A inh -46.3, T cell HTS 319.7, Arr AP2 CP1 71.2* and GST-FITC bead 48.2.
C[C@]12c3[nH]c4cc(-c5ccco5)ccc4c3CCN1C(=O)[C@@H](CC(=O)NCCC1=CCCCC1)C[C@@H]2C(=O)N1CCOCC1 was read as DSG3 Ab inh 103.0 and Arr AP2 block 2.8.
`COc1ccccc1N(C)S(=O)(=O)c1ccc(C)c(C(=O)NC(C)c2ccccn2)c1` (stereo not drawn) gave DSG3 Ab inh 91.3, HDAC3 inh 6.0, Arr AP2 block -3.8, LANA-H2A inh -3.0 and T cell HTS 91.3.
For O=C(CCN1CCN(Cc2ccccc2)CC1)NNC(=O)c1ccc(Cl)c(Cl)c1 the results were DSG3 Ab inh 99.2.
`CCOC(=O)C1=C(COC(=O)COc2cc(C)ccc2C)NC(=O)NC1C` (stereo not drawn) gave DSG3 Ab inh 91.9, HDAC3 inh 7.3, Arr AP2 block 4.4, LANA-H2A inh 2.1, T cell HTS 412.6, Arr AP2 CP1 -6.9 and GST-FITC bead -13.8.
Cn1nc(C(=O)Nc2ccccc2)c2c1-c1ccccc1S(=O)(=O)C2 was read as DSG3 Ab inh 102.7, HDAC3 inh 14.1, Arr AP2 block 58.4*, LANA-H2A inh 3.4, T cell HTS 291.3, Arr AP2 CP1 4.8 and GST-FITC bead -8.3.
For CCOC(=O)C1(Cc2cccc(Cl)c2)CCCN(C(=O)c2cc(C)on2)C1 (stereo not drawn) the results were DSG3 Ab inh 100.4, HDAC3 inh -6.3, Arr AP2 block -3.8, LANA-H2A inh 3.6 and T cell HTS 472.8.
`CCn1cc(C(=O)N[C@@H](C)C(=O)OC)c(=O)c2cc3c(cc21)OCO3` gave DSG3 Ab inh 93.3, HDAC3 inh -0.5, Arr AP2 block 55.0*, LANA-H2A inh 1.6, T cell HTS 803.2, Arr AP2 CP1 -1.5 and GST-FITC bead -4.7.
Screening Cc1cccn2cc(-c3ccc(NC(=O)Cc4ccccc4)cc3)nc12 returned DSG3 Ab inh 101.4, HDAC3 inh -0.7, Arr AP2 block 95.9*, LANA-H2A inh -12.7, T cell HTS 323.5, Arr AP2 CP1 -1.3 and GST-FITC bead -1.4.
CC1CCCC(NC(=O)CSc2nncs2)C1C (stereo not drawn) was read as HDAC3 inh 0.5, Arr AP2 block 3.5, LANA-H2A inh 0.8 and T cell HTS 236.2.
CC1CC(C)CN(S(=O)(=O)CCNC(=O)c2ccccc2)C1 (stereo not drawn) was read as DSG3 Ab inh 124.3, HDAC3 inh 2.5, Arr AP2 block 8.2, LANA-H2A inh -0.2 and T cell HTS 698.0.
`COc1ccc(OC)c(CN2CCN(C(=O)CCC(=O)c3cccs3)CC2)c1` gave DSG3 Ab inh 101.3, HDAC3 inh 3.8, Arr AP2 block 55.2*, LANA-H2A inh 1.5, T cell HTS 402.4, Arr AP2 CP1 0.4 and GST-FITC bead 0.0.
`c1ccc(CCNCC2COc3ccccc3O2)cc1` (stereo not drawn) gave DSG3 Ab inh 103.3, HDAC3 inh -13.2, Arr AP2 block 55.2*, LANA-H2A inh -0.9, T cell HTS 224.9, Arr AP2 CP1 -11.4 and GST-FITC bead 0.0.
Screening CC(=O)/C(=N\Nc1ccccc1)Sc1nnc(-c2ccccc2)n1-c1ccccc1 returned DSG3 Ab inh 93.5, HDAC3 inh 0.6, Arr AP2 block 91.2*, LANA-H2A inh -1.9, T cell HTS 239.3, Arr AP2 CP1 8.2 and GST-FITC bead 4.8.

High-throughput results from PubChem BioAssay.
